Data reported in ChEMBL document CHEMBL2311425, “Histone deacetylase (HDAC) inhibitors with a novel connecting unit linker region reveal a selectivity profile for HDAC4 and HDAC5 with improved activity against chemoresistant cancer cells” (J Med Chem, 2013).

Key:
[1] = test system: CAL-27; experiment: Potentiation of 2.5 uM cisplatin-induced toxicity in 1 uM cisplatin resistant human CAL27 cells at 1 uM pretreated for 48 hrs followed by 1 uM cisplatin treatment by MTT assay; format: functional
[2] = test system: CAL-27; experiment: Potentiation of 2.5 uM cisplatin-induced toxicity in 1 uM cisplatin resistant human CAL27 cells at 1.5 uM pretreated for 48 hrs followed by 1 uM cisplatin treatment by MTT assay; format: functional
[3] = test system: A2780; experiment: Potentiation of cisplatin-induced toxicity in cisplatin resistant human A2780 cells at 1 uM pretreated for 48 hrs followed by cisplatin treatment by MTT assay; format: functional
In short: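 Resistant sublines pretreated 48 h with 1 μM HDAC inhibitor, then cisplatin over a concentration range for 72 h; MTT viability read at 544/690 nm. Cisplatin IC50 from four-parameter logistic fit of pooled data (≥3 experiments, triplicate); shift factor = IC50 of cisplatin alone divided by IC50 of the combination.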

[4] = test system: KYSE-510; experiment: Potentiation of 0.75 uM cisplatin-induced toxicity in 0.5 uM cisplatin resistant human KYSE-510 cells at 0.5 uM pretreated for 48 hrs followed by 0.5 uM cisplatin treatment by MTT assay; format: functional
In short: (§1)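 Cisplatin-resistant Kyse510 CisR (derived by weekly cycles of cisplatin over 24−30 weeks), grown in RPMI 1640 with 10% FCS at 37 °C, 5% CO₂. Test agent added 48 h before cisplatin, then 72 h further incubation. Viability by MTT (read at 544/690 nm) relative to untreated control wells. Combination index by Chou−Talalay method. Mean of three experiments.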

[5] = test system: A2780; experiment: Potentiation of 8 uM cisplatin-induced toxicity in 5 uM cisplatin resistant human A2780 cells at 0.5 uM pretreated for 48 hrs followed by 5 uM cisplatin treatment by MTT assay; format: functional
[6] = target: T1, Protein deacetylase HDAC6 (Homo sapiens, UniProt Q9UBN7); experiment: Inhibition of human HDAC6 by fluorescence assay
T1 sequence (Q9UBN7 whole entry): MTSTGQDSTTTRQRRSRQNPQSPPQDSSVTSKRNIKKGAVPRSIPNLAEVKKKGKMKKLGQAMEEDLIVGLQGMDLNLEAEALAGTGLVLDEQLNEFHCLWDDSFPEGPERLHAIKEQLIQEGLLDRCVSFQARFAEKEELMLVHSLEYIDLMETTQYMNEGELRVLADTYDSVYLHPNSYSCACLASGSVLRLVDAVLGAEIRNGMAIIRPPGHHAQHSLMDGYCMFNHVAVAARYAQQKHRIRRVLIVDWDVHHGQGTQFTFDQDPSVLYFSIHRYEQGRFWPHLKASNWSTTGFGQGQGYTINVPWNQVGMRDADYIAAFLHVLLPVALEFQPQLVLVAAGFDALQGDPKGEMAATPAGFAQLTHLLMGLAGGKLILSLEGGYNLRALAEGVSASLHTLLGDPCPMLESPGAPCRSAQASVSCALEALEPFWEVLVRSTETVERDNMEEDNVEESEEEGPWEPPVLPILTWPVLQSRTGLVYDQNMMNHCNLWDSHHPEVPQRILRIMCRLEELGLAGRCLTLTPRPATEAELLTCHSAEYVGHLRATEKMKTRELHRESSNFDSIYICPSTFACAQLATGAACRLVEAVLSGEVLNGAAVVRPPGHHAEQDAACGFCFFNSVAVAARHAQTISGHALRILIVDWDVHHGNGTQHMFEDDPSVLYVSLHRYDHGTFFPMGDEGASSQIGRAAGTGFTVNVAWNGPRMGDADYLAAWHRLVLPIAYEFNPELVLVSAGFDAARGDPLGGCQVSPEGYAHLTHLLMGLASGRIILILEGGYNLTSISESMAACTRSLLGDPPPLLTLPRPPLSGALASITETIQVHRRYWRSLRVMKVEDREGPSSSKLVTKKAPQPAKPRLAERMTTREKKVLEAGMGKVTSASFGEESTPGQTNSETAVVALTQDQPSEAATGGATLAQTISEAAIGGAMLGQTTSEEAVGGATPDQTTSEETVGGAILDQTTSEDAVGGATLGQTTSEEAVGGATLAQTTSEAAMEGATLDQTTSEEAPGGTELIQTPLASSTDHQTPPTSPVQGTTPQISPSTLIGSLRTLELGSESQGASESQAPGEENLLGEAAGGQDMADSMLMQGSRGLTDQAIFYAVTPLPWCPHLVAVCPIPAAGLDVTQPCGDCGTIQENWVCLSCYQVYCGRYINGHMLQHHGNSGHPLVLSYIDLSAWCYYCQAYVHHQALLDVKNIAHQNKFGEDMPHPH

[7] = test system: MDA-MB-231; experiment: Potentiation of […] cisplatin-induced toxicity in 1 uM cisplatin resistant human MDA-MB-231 cells at 1 uM pretreated for 48 hrs followed by 1 uM cisplatin treatment by MTT assay; format: functional
[8] = test system: MDA-MB-231; experiment: Potentiation of 40 uM cisplatin-induced toxicity in 1 uM cisplatin resistant human MDA-MB-231 cells at 1.5 uM pretreated for 48 hrs followed by 1 uM cisplatin treatment by MTT assay; format: functional
[9] = test system: CAL-27; experiment: Potentiation of 10 uM cisplatin-induced toxicity in 1 uM cisplatin resistant human CAL27 cells at 1.5 uM pretreated for 48 hrs followed by 1 uM cisplatin treatment by MTT assay; format: functional
[10] = test system: CAL-27; experiment: Potentiation of 45 uM cisplatin-induced toxicity in 1 uM cisplatin resistant human CAL27 cells at 0.25 uM pretreated for 48 hrs followed by 1 uM cisplatin treatment by MTT assay; format: functional
[11] = target: Histone deacetylase; experiment: Inhibition of HDAC in cisplatin sensitive human CAL27 cells after 18 hrs by fluorescence assay; format: cell-based; conditions: cal-27
[12] = test system: MDA-MB-231; experiment: Potentiation of 40 uM cisplatin-induced toxicity in 1 uM cisplatin resistant human MDA-MB-231 cells at 0.5 uM pretreated for 48 hrs followed by 1 uM cisplatin treatment by MTT assay; format: functional
[13] = test system: KYSE-510; experiment: Potentiation of 0.75 uM cisplatin-induced toxicity in 0.5 uM cisplatin resistant human KYSE-510 cells at 0.25 uM pretreated for 48 hrs followed by 0.5 uM cisplatin treatment by MTT assay; format: functional; in short: as §1
[14] = test system: MDA-MB-231; experiment: Cytotoxicity against cisplatin sensitive human MDA-MB-231 cells after 72 hrs by MTT assay; format: functional, cell-based
In short: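 MDA-MB-231 (parental), 10 000 cells/well, in DMEM with 15% FCS at 37 °C, 5% CO2. Compounds added 24 h after seeding for 72 h. MTT (5 mg/mL in PBS) was added, formazan dissolved in DMSO, absorbance read at 544 and 690 nm. IC50 from four-parameter logistic fit of ≥3 experiments in triplicate.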

[15] = test system: CAL-27; experiment: Potentiation of 5 uM cisplatin-induced toxicity in 1 uM cisplatin resistant human CAL27 cells at 1.5 uM pretreated for 48 hrs followed by 1 uM cisplatin treatment by MTT assay; format: functional

In the case of `Cc1cc(C)cc(C(=O)NOCCCCCC(=O)NO)c1`, the Activity [1] is reported as “Dose-dependent effect”, the “fractional inhibitory concentration index (FICI)” value [1] is reported as 0.38 and the Activity [2] is reported as “Dose-dependent effect”. The “fractional inhibitory concentration index (FICI)” value [2] was 0.34, the Activity [3] was “Dose-dependent effect” and the fold change (FC) [3] was 4.02. For the same molecule, the Activity [4] was “Dose-dependent effect”, the “fractional inhibitory concentration index (FICI)” value [4] was 0.07 and the Activity [5] was “Dose-dependent effect”. For the same molecule, the “fractional inhibitory concentration index (FICI)” value [5] was 0.66, the IC50 [6] was 55.7 nM and the Activity [7] was “Dose-dependent effect”. For the same molecule, the “fractional inhibitory concentration index (FICI)” value [7] was 0.75, the Activity [8] was “Dose-dependent effect” and the “fractional inhibitory concentration index (FICI)” value [8] was 0.84. For the same molecule, the Activity [9] was “Dose-dependent effect”, the “fractional inhibitory concentration index (FICI)” value [9] was 0.2 and the Activity [10] was “Dose-dependent effect”. The “fractional inhibitory concentration index (FICI)” value [10] was 0.27, the IC50 [11] was 360 nM and the Activity [12] was “Dose-dependent effect”. The “fractional inhibitory concentration index (FICI)” value [12] was 0.88, the Activity [13] was “Dose-dependent effect” and the “fractional inhibitory concentration index (FICI)” value [13] was 0.1. The Activity [14] was “Dose-dependent effect”, the IC50 ([14]; MDA-MB-231, 72 h) was 1370 nM and the Activity [15] was “Dose-dependent effect”. The “fractional inhibitory concentration index (FICI)” value [15] was 0.22.
